This is an account of results in ChEMBL document CHEMBL1151916, “N-tert-butyl and N-methyl nitrones derived from aromatic aldehydes inhibit macromolecular permeability increase induced by ischemia/reperfusion in hamsters” (2009).

Holding throughout (assay type): functional, Mesocricetus auratus
Assay [1] relates to Syrian golden hamster. Description: Protective activity against ischemia/reperfusion-induced increase in macromolecular permeability in po dosed golden hamster cheek pouch administered 30 mins before induction of anesthesia. The essentials: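 Male hamsters, dosed by gavage 30 min before anesthesia induction. The cheek pouch was made totally ischemic for 30 min with a syringe-inflated rubber tourniquet until blood flow ceased. Macromolecular leakage sites per cm² were counted by intravital microscopy 10 min after reperfusion onset and expressed as percentage protection relative to controls.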

Assay [2] has as its system Syrian golden hamster. Put plainly: Protective activity against ischemia/reperfusion-induced increase in macromolecular permeability in iv dosed golden hamster cheek pouch administered 10 mins before onset of reperfusion. The essentials:
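Male hamster cheek pouch under intravital microscopy; compound given intravenously 10 min before reperfusion onset. Total ischemia of 30 min was produced by a soft rubber tourniquet, pressurized by syringe until flow stopped. Leakage sites (leaks/cm²) were counted 10 min after reperfusion onset and converted to percentage protection against untreated controls.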

Assay [3] concerns Syrian golden hamster. Description: Protective activity against histamine-induced increase in macromolecular permeability in po dosed golden hamster cheek pouch administered 30 mins before induction of anesthesia. The essentials:
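Oral gavage to male hamsters 30 min before anesthesia induction. Permeability increase was induced by topical histamine on the cheek pouch and read as leakage sites per unit area (leaks/cm²) by intravital microscopy.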

The test system of assay [4] is Syrian golden hamster. Description: Protective activity against ischemia/reperfusion-induced increase in macromolecular permeability in po dosed golden hamster cheek pouch administered for 10 days.
For assay [5], the system named is Syrian golden hamster. Put plainly: Protective activity against histamine-induced increase in macromolecular permeability in po dosed golden hamster cheek pouch administered for 10 days.

Turning to `CNO`, the Activity worked out at 23% in the assay with Syrian golden hamster [1], 33% in the assay with Syrian golden hamster [2] and 11% in the assay on Syrian golden hamster [3].

In the case of `COc1cc(/C=[N+](\[O-])C(C)(C)C)ccc1OCc1ccccc1`, the Activity turned out to be 68% in the assay on Syrian golden hamster [1], 36% with Syrian golden hamster [2] and 32% in the assay on Syrian golden hamster [3].

As to `Cc1ccc(/C=[N+](\[O-])C(C)(C)C)cc1`, the figures for the Activity in the assay with Syrian golden hamster [1] and in the assay on Syrian golden hamster [2] were 14% and 55%, respectively.

In the case of `C/[N+]([O-])=C/c1cccc(Oc2ccccc2)c1`, the Activity in the assay on Syrian golden hamster [1] was found to be 46%; in the assay on Syrian golden hamster [2], 61%; with Syrian golden hamster [3], 13%.

Regarding `Cc1ccc(/C=[N+](/C)[O-])cc1`, the figures for the Activity with Syrian golden hamster [1] and in the assay with Syrian golden hamster [2] were 24% and 21%, respectively.

Regarding `CC(C)(C)/[N+]([O-])=C/c1ccc(Cl)cc1`, the Activity in the assay with Syrian golden hamster [1] was found to be 63%; in the assay on Syrian golden hamster [2], 53%.

For the compound `CC(C)(C)/[N+]([O-])=C/c1cccc(Oc2ccccc2)c1`, the Activity with Syrian golden hamster [1] came out at 12%; in the assay with Syrian golden hamster [2] it was 18%.

For the compound `C/[N+]([O-])=C/c1ccc(Cl)cc1`, the values for the Activity with Syrian golden hamster [1], with Syrian golden hamster [2] and in the assay with Syrian golden hamster [3] were 31%, 27% and 29%, respectively.

Turning to `C/[N+]([O-])=C/c1ccco1`, the Activity amounted to 15% with Syrian golden hamster [1], 59% in the assay on Syrian golden hamster [2] and 32% in the assay on Syrian golden hamster [3].

Turning to `CC(C)(C)NO`, the values for the Activity in the assay with Syrian golden hamster [1], in the assay with Syrian golden hamster [2] and with Syrian golden hamster [3] were 10%, 7% and 40%, respectively.

Regarding `C/[N+]([O-])=C/c1ccc2c(c1)OCO2`, the Activity was 3% in the assay with Syrian golden hamster [1], 50% in the assay on Syrian golden hamster [2] and 42% in the assay on Syrian golden hamster [3].

On to `COc1cc(/C=[N+](/C)[O-])ccc1OCc1ccccc1`, for which the Activity was 72% in the assay on Syrian golden hamster [1], 51% in the assay on Syrian golden hamster [2] and 15% in the assay with Syrian golden hamster [3].

Turning to `CC(C)(C)/[N+]([O-])=C/c1ccc2c(c1)OCO2`, the Activity was determined as 65% with Syrian golden hamster [1] and 38% with Syrian golden hamster [2].

On to `Cc1c(C)c2c(c(C)c1O)CC[C@@](C)(CCC[C@H](C)CCC[C@H](C)CCCC(C)C)O2` [ALPHA-TOCOPHEROL], for which the Activity came to 50% with Syrian golden hamster [4] and 40% in the assay with Syrian golden hamster [5].
